Test [1] can be described thus: Inhibition of Mycobacterium tuberculosis N-terminal His-tagged BioA assessed as dissociation constant by isothermal titration calorimetry. In outline: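 Isothermal titration calorimetry at 25 °C in 25 mM HEPES pH 7.5, 50 mM NaCl, with 100 µM PLP-saturated His-tagged BioA (E. coli-expressed) in the cell. Ligand at 1.0, 1.5 or 2.0 mM, DMSO matched, given as 2 µL injections 150 s apart with stirring at 750 rpm. First injection discarded; heats of dilution corrected. KD = 1/KA from curve fit, averaged over three replicates.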
In general terms: In ITC the heat of successive injections is recorded.

The test system of test [2] is Mycobacterium tuberculosis. Description: Inhibition of Mycobacterium tuberculosis N-terminal His-tagged BioA assessed as temperature of denaturation shift by […]. The method in brief: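 Differential scanning fluorimetry with 0.05 mg/mL holo BioA in 25 mM HEPES pH 7.5, 50 mM NaCl, 5× SYPRO Orange, and 5 mM fragment from 200 mM DMSO stock. Heated 55–100 °C in 0.5 °C steps with 60 s dwell. Tm taken at the first-derivative peak; the shift is against the mean of DMSO-only controls on the same plate. Four replicates, mean with standard error.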

The subject of test [3] is Mycobacterium tuberculosis. Description: Antimycobacterial activity against Mycobacterium tuberculosis H37Rv assessed as growth inhibition after 9 days by Whole cell growth assay in presence of 1000 nM biotin. It counts as functional, organism-based. The note with it: 216 h. In outline:
(§1)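 Virulent H37Rv wild type pregrown in Sauton's medium with 1000 nM biotin to OD580 1.0–1.2, washed twice in biotin-free Sauton's medium, and seeded at OD580 0.03 in biotin-free medium or with 1000 nM biotin added. Compounds were tested at 2-fold dilutions, 1000 to 3.9 µM final, against no-compound controls. OD read after nine days at 37 °C, in triplicate; MIC calculated.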

For test [4], the system named is Mycobacterium tuberculosis. Description: Antimycobacterial activity against Mycobacterium tuberculosis BioA-UE strain assessed as growth inhibition after 9 days by Whole cell growth assay in presence of 1000 nM biotin. It counts as functional, organism-based. The note with it: 216 h. In outline: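 Mtb BioA-underexpressing strain pregrown in Sauton's medium with 1000 nM biotin to OD580 1.0–1.2, washed twice in biotin-free Sauton's medium, and seeded at OD580 0.03 in medium with 1000 nM biotin plus 200 ng/mL anhydrotetracycline. Compounds were tested at 2-fold serial dilutions, 1000 to 3.9 µM final, against no-compound controls. OD read after nine days at 37 °C, in triplicate; MIC calculated from growth.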

Test [5] relates to Mycobacterium tuberculosis. Description: Antimycobacterial activity against Mycobacterium tuberculosis H37Rv assessed as growth inhibition after 9 days by Whole cell growth assay. It counts as functional, organism-based. The following applies: 216 h. In outline:
as §1

Test [6] is described as follows: Inhibition of Mycobacterium tuberculosis H37Rv N-terminal His-tagged BioA using KAPA substrate by in vitro biochemical assay.

A value given as a limit tells only on which side of the number the result lay.

For orientation: Kd means the concentration at which binding is half-saturated. As usually defined, the ΔTm is the shift of the melting midpoint relative to a reference. The IC50 is the concentration at which inhibition is half-maximal.

On to `NCc1ccc(Cn2cc(Cl)cn2)cc1`, for which the Kd in test [1] was 6.8 µM. For the same compound, the ΔTm in test [2] is -11.9 °C.

As for `CC(=O)Nc1ccc2c(c1)C=CC2=O`, the IC50 in test [3], in test [4] and in test [5] was more than 1000 µM in each case. The Kd in test [1] worked out at 21.7 µM. The ΔTm in test [2] came to 3.6 °C.

For `NC(=O)c1ccc(-n2ccnc2)cc1`, the half-maximal inhibitory concentration (IC50) in test [3], in test [4] and in test [5] was more than 1000 µM throughout. In addition, in test [1], the dissociation constant (Kd) is 15 µM. In addition, in test [2], the thermal shift (ΔTm) was determined as 4.1 °C.

Compound `O=c1cc(-c2ccccc2F)[nH]c2cc3c(cc12)OCO3` showed a concentration for half-maximal inhibition (IC50) in test [6] of 440 nM.

Turning to `O=C(c1ccccc1)C1CCNCC1`, the IC50 amounted to 357 µM in test [3], 260 µM in test [4] and 340 µM in test [5]. Besides, the Kd in test [1] turned out to be 41.8 µM. For the same compound, the shift in melting temperature (ΔTm) in test [2] was found to be 3.6 °C.

For `NC(=O)c1ccc(-c2ccccn2)s1`, the IC50 in test [3] is more than 1000 µM; in test [4] it was 39.2 µM; in test [5], 249 µM. Moreover, the Kd in test [1] is 6.9 µM. For the same compound, the ΔTm in test [2] was 6.3 °C.

Turning to `NCc1nc2ccccc2s1`, the half-inhibitory concentration (IC50) in test [3] stood at 304 µM; in test [4], 368 µM; in test [5], 250 µM. In addition, in test [1], the Kd was found to be 30.3 µM. Also, in test [2], the ΔTm was -6.5 °C.

With `CNCc1ccc(Cn2cccn2)cc1`, the 50% inhibitory concentration (IC50) in test [3], in test [4] and in test [5] was more than 1000 µM throughout. Also, in test [1], the Kd was 11.7 µM. Moreover, in test [2], the shift in melting temperature (ΔTm) was 5.3 °C.

(Values after ChEMBL document CHEMBL3580577, “Fragment-based exploration of binding site flexibility in Mycobacterium tuberculosis BioA” (J Med Chem, 2015).)
